A short description of series [1]: Solubility of the compound in ethanol. The format is physicochemical.
A short description of series [2]: Solubility of the compound in DMSO. The format is physicochemical.
Series [3] in a line: Solubility of the compound in water. It counts as physicochemical. The settings on record: buffer.
A short description of series [4]: Solubility of the compound in phosphate buffer at pH 3.2. It counts as physicochemical.
For series [5], the target named is T1, Gamma-aminobutyric acid receptor subunit alpha-1/beta-2/beta-3/gamma-2 (Rattus norvegicus) (UniProt P18508+P62813+P63079+P63138). Description: Inverse agonist activity at GABA alpha1beta2beta3gamma2 receptor Bzd binding site in Sprague-Dawley rat cerebellar granule cells assessed as decrease in GABA-activated chloride currents at 1 uM by whole-cell patch clamp technique relative to control. The method, boiled down: (§1)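 Whole-cell patch clamp on cultured rat cerebellar granule cells. Peak, rapidly desensitizing chloride current evoked by 10 μM GABA, recorded with and without test compound. Compounds applied at 1 μM, or at 0.47 μM where solubility limited. Change expressed as percent of the current with GABA alone (E %), mean ± SEM. Student's t-test against GABA alone.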
In general terms: The patch-clamp technique gives a direct electrical read-out from membranes.

Series [6] has as its target T1, Gamma-aminobutyric acid receptor subunit alpha-1/beta-2/beta-3/gamma-2 (Rattus norvegicus). Description: Agonist activity at GABA alpha1beta2beta3gamma2 receptor Bzd binding site in Sprague-Dawley rat cerebellar granule cells assessed as increase in GABA-activated chloride currents at 1 uM by whole-cell patch clamp technique relative to control. The method, boiled down:
as §1

Series [7] in a line: Drug metabolism assessed as decarboxylated metabolite formation. It counts as ADME.
The target of series [8] is T1, Gamma-aminobutyric acid receptor subunit alpha-1/beta-2/beta-3/gamma-2 (Rattus norvegicus). Description: Inverse agonist activity at GABA alpha1beta2beta3gamma2 receptor Bzd binding site in Sprague-Dawley rat cerebellar granule cells assessed as decrease in GABA-activated chloride currents at 0.47 uM by whole-cell patch clamp technique relative to control. The method, boiled down: as §1

Molecules are shown by their SMILES.

`Cl.O=C(CC1c2ccccc2C(=O)N1c1ccc([N+](=O)[O-])cn1)N1CCN(c2ccccc2)CC1` (stereo not given): the solubility result in series [1], in series [2], in series [3] and in series [4] was “Soluble” throughout. Also, the Efficacy in series [5] was found to be 27%.
Turning to `Cl.O=C(CC1c2ccccc2C(=O)N1c1ccc([N+](=O)[O-])cn1)N1CCN(c2ccc(Cl)cc2)CC1` (stereo not given), the solubility result in series [1], in series [2], in series [3] and in series [4] was “Soluble” in each case. Further, the Efficacy in series [5] was found to be 36%.
Take `CN1CCN(C(=O)CC2c3ccccc3C(=O)N2c2ccc(Br)cn2)CC1.Cl` (stereo not given): the solubility entry in series [1], in series [2], in series [3] and in series [4] was “Soluble” each time. Moreover, the Efficacy in series [6] came out at 26%.
`CN1CCN(C(=O)CC2c3ccccc3C(=O)N2c2ccc(Cl)cn2)CC1.Cl` (stereo not given): the solubility result in series [1], in series [2], in series [3] and in series [4] was “Soluble” each time. Moreover, the Efficacy in series [6] was determined as 18%.
`CN1CCN(C(=O)OC2c3nccnc3C(=O)N2c2ccc(Cl)cn2)CC1` (stereo not given) [ZOPICLONE]: the Efficacy in series [6] came out at 58%. In addition, the Drug metabolism in series [7] was found to be 50 %ID.
Regarding `Cc1ccc(N2CCN(C(=O)CC3c4ccccc4C(=O)N3c3ccc([N+](=O)[O-])cn3)CC2)cc1.Cl` (stereo not given), the solubility result in series [1] was “Soluble”; in series [2], “Insoluble”; in series [3], “Soluble”; in series [4] it was “Soluble”.
As for `CN1CCN(C(=O)CC2c3ccccc3C(=O)N2c2ccccn2)CC1.Cl` (stereo not given), the solubility result in series [1], in series [2], in series [3] and in series [4] was “Soluble” each time. The Efficacy in series [6] was 20%.
Turning to `Cl.O=C(CC1c2ccccc2C(=O)N1c1ccc([N+](=O)[O-])cn1)N1CCN(c2ccc(F)cc2)CC1` (stereo not given), the solubility result in series [1], in series [2], in series [3] and in series [4] was “Soluble” in each case.
In the case of `Cc1ccc(N2C(=O)c3ccccc3C2CC(=O)N2CCN(C)CC2)nc1.Cl` (stereo not given), the solubility entry in series [1], in series [2], in series [3] and in series [4] was “Soluble” in each case. Also, the Efficacy in series [6] was 21%.
As to `COc1ccc(N2CCN(C(=O)CC3c4ccccc4C(=O)N3c3ccc([N+](=O)[O-])cn3)CC2)cc1.Cl` (stereo not given), the solubility entry in series [1], in series [2], in series [3] and in series [4] was “Soluble” each time. The Efficacy in series [5] worked out at 21%.
For `CN1CCN(C(=O)CC2c3ccccc3C(=O)N2c2ccc([N+](=O)[O-])cn2)CC1.Cl` (stereo not given), the solubility result in series [1], in series [2], in series [3] and in series [4] was “Soluble” throughout. Besides, in series [6], the Efficacy stood at 34%.
Regarding `CN1CCN(C(=O)CC2c3ccccc3C(=O)N2c2ccc(N)cn2)CC1.Cl` (stereo not given), the solubility entry in series [1] is “Soluble”; in series [2], “Insoluble”; in series [3] it was “Soluble”; in series [4] it was “Soluble”. In addition, the Efficacy in series [8] came to 23%.

Values taken from ChEMBL document CHEMBL3864135, “Synthesis and pharmacological evaluation of functionalized isoindolinones on GABA-activated chloride currents in rat cerebellum granule cells in culture” (Bioorg Med Chem Lett, 2016).
